Results on 8 molecules are retold here after ChEMBL document CHEMBL1143558, “Discovery of a novel series of peroxisome proliferator-activated receptor alpha/gamma dual agonists for the treatment of type 2 diabetes and dyslipidemia” (J Med Chem, 2005).

The target in test [1] is T1, Peroxisome proliferator-activated receptor alpha (Homo sapiens, UniProt Q07869).
T1 sequence (Q07869 whole entry): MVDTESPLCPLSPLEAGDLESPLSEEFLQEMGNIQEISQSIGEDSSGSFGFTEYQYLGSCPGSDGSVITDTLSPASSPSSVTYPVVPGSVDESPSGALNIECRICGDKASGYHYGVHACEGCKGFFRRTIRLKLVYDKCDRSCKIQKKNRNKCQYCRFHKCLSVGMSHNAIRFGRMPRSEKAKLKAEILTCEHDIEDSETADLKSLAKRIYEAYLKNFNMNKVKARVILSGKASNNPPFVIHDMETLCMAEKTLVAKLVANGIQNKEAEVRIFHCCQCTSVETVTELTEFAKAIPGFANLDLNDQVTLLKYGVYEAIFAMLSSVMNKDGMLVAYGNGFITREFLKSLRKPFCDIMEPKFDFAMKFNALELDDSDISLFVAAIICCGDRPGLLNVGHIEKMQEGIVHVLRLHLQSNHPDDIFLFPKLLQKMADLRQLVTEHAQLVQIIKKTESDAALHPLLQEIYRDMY
Nature of the test: Inhibition of human Peroxisome proliferator activated receptor alpha binding.

For test [2], the target named is T2, Peroxisome proliferator-activated receptor gamma (Homo sapiens, UniProt P37231).
T2 sequence (P37231 whole entry): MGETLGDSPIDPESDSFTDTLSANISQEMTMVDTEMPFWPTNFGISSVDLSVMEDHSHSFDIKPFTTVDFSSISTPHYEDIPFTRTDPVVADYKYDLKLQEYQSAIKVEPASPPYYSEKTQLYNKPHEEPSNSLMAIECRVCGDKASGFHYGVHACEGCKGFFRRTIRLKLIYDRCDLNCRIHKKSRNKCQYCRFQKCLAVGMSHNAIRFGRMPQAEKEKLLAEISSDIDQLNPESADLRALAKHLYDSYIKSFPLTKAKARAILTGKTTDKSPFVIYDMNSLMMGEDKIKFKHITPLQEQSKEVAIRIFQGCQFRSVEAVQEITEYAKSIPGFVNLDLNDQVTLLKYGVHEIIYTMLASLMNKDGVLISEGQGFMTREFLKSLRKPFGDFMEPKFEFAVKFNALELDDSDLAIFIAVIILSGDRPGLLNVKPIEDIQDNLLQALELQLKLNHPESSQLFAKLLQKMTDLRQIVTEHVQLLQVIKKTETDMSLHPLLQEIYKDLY
Kind of test: Inhibition of human Peroxisome proliferator activated receptor gamma binding.

Test [3] concerns the target T1, Peroxisome proliferator-activated receptor alpha. Kind of test: Effective concentration against human Peroxisome proliferator activated receptor alpha in Gal4 transactivation assay; Not active at 3 uM. In outline: (§1)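 Chimeric GAL4-hPPARα or GAL4-hPPARγ transactivation assay in transiently transfected COS-1 cells. Compounds were titrated up to 3 µM, the highest concentration tested. […] "Not active" means no activity at 3 µM.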

The target in test [4] is T2, Peroxisome proliferator-activated receptor gamma. Nature of the test: Effective concentration against human Peroxisome proliferator activated receptor gamma in Gal4 transactivation assay; Not active at 3 uM. In outline:
as §1

For test [5] the target is unchanged. Kind of test: Maximal effect against human Peroxisome proliferator activated receptor gamma in Gal4 transactivation assay. In outline:
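Chimeric GAL4-hPPARγ transactivation assay in transiently transfected COS-1 cells. The response is given as percent at 3 µM, the mean of n = 3.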

Test [6] deals with T1, Peroxisome proliferator-activated receptor alpha. Nature of the test: Effective concentration against human Peroxisome proliferator activated receptor alpha in Gal4 transactivation assay.
Test [7] addresses T2, Peroxisome proliferator-activated receptor gamma. Kind of test: Effective concentration against human Peroxisome proliferator activated receptor gamma in Gal4 transactivation assay.
The target of test [8] is T3, Peroxisome proliferator-activated receptor alpha (Mus musculus, UniProt P23204).
T3 sequence (P23204 whole entry): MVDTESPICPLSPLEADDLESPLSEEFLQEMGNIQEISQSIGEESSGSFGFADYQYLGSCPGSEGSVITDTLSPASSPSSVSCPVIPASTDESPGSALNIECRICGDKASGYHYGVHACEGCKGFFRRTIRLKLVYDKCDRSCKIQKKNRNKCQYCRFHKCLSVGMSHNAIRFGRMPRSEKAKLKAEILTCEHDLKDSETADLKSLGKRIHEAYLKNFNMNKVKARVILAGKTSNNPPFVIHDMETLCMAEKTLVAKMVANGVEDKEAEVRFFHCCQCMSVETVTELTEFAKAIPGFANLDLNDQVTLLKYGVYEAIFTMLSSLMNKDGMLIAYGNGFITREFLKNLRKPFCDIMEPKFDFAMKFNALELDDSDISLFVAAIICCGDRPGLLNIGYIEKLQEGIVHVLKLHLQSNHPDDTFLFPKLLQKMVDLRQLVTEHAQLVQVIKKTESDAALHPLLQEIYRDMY
Kind of test: Agonist activity against mouse Peroxisome proliferator activated receptor alpha. The class given is functional. In short, it runs like this: (§2)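 Chimeric GAL4 fusions carrying the PPARα receptor from dog, hamster or mouse, constructed like the human transactivation assay. Run in transiently transfected COS-1 cells, with agonist activity read as EC50.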

The target in test [9] is T4, Peroxisome proliferator-activated receptor alpha (Canis lupus familiaris, UniProt Q95N78).
T4 sequence (Q95N78 whole entry): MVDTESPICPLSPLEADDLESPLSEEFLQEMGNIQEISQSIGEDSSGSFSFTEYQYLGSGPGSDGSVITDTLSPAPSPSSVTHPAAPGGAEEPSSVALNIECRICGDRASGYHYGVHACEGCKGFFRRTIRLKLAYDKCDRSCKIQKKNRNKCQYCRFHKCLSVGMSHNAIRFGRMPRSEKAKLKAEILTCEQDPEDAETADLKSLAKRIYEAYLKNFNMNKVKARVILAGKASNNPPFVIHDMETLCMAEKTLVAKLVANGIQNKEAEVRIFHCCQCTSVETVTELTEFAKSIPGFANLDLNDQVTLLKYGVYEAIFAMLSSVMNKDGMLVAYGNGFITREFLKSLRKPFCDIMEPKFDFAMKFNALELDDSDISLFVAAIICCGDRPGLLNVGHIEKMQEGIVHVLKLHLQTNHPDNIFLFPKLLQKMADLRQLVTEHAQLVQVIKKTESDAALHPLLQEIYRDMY
Nature of the test: Agonist activity against dog Peroxisome proliferator activated receptor alpha. It is filed as functional. In short, it runs like this:
as §2

Take `CCCc1cc2c(C(F)(F)F)noc2c(CCC)c1OCC(C)(C)C(=O)O`: the IC50 in test [1] is more than 50000 nM; in [2], more than 15000 nM. The EC50 entry in [3] and in test [4] was “Not Active” each time.
Consider `CCCc1cc2c(C(F)(F)F)noc2c(CCC)c1OC(C)(CC)C(=O)O` (configuration not stated), for which the IC50 in test [1] is 100 nM; in test [2] it was more than 15000 nM. This molecule also came in with an Emax in [5] of 26%. In [6], the EC50 was determined as 750 nM.
Regarding `CCCc1cc(C(=O)CC)cc(CCC)c1OC(C)(C)C(=O)O`, the IC50 in [1] was found to be 480 nM; in test [2], 1220 nM. The EC50 was 1300 nM in [7] and 10 nM in test [6].
For `CCCc1cc2c(C(F)(F)F)noc2c(CCC)c1OC(C)(C)C(=O)O`, the IC50 in [1] was determined as 230 nM; in test [2] it was 1580 nM. Further, the Emax in [5] came to 25%. Further, the EC50 in test [8] stood at 180 nM; in test [9] it was 550 nM; in [6] it was 300 nM.
As to `CCCc1cc2c(C(F)(F)F)noc2c(CCC)c1OC(C)C(=O)O` (configuration not stated), the IC50 in test [1] was 1030 nM; in [2], more than 10000 nM. The Emax in test [5] turned out to be 21%. The midpoint of the response in test [6], the EC50, lay at 620 nM.
As for `CCCc1c(OC(C)(C)C(=O)O)ccc2c(C(F)(F)F)noc12`, the IC50 in test [1] and in [2] was more than 10000 nM in each case. Further, the EC50 result in test [3] and in test [4] was “Not Active” each time.
As to `CC(C)(Oc1ccc(C(=O)c2ccc(Cl)cc2)cc1)C(=O)O` [FENOFIBRIC ACID], in [1], the IC50 stood at 35000 nM. In test [6], this molecule came in with an EC50 of 15000 nM.
As for `CCCc1cc2c(OC)noc2c(CCC)c1OC(C)(C)C(=O)O`, the IC50 in test [1] worked out at 1510 nM; in [2], 1620 nM. Moreover, the EC50 in test [7] stood at 1100 nM; in test [6] it was 60 nM.

The IC50 is the midpoint of a concentration-inhibition curve. Read a low IC50 as greater potency. In general, EC50 refers to the concentration giving half of the maximal effect. Lower therefore signals an effect from little substance.
